What all share (type): functional
The test system of assay [1] is OVCAR-3. The assay can be described thus: Cytotoxicity against human OVCAR-3 cells. In outline:
(§1)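 Tested in the NCI in vitro antitumor screening protocol across a tumor cell line panel. GI₅₀ is the concentration producing a 50% reduction in cell growth.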

For assay [2], the system named is K562. The assay is described as follows: Cell cycle arrest in human K562 cells assessed as accumulation at G0/G1 phase at 50 uM after 24 hrs by flow cytometry. In outline: (§2)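 K-562 human leukemia cells were grown in RPMI 1640 with 10% fetal calf serum, glutamine and penicillin/streptomycin at 37 °C in 5% CO₂. Cells were exposed to compound at 50 µM for 24 h, then pelleted and PBS-washed. They were fixed in ice-cold ethanol for 30 min, treated with 1 mg/mL RNase A at 37 °C for 30 min, and stained with propidium iodide and Triton X-100 for 30 min at room temperature in the dark. Per-phase and sub-G1 percentages came from flow cytometry gating.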
(In flow cytometry, cells or beads pass a laser one at a time.)

Assay [3] has as its system UACC-62. The assay can be described thus: Cytotoxicity against human UACC62 cells. The following applies: read-out: pGI50 (converted). Summed up: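 NCI in vitro antitumor screening protocol; GI50 taken as the concentration giving 50% reduction in cell growth.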
Assay [4] has as its system HCT-15. The assay is described as follows: Cytotoxicity against human HCT15 cells. Summed up:
as §1

For assay [5], the system named is K562. The assay can be described thus: Cell cycle arrest in human K562 cells assessed as accumulation at G2/M phase at 50 uM after 24 hrs by flow cytometry. In outline:
as §2

Assay [6] has as its system K562. The assay is described as follows: Cytotoxicity against human K562 cells. In outline: as §1
For assay [7], the system named is K562. The assay can be described thus: Cell cycle arrest in human K562 cells assessed as accumulation at sub-G1 phase at 50 uM after 24 hrs by flow cytometry. In outline: as §2
For assay [8], the system named is MDA-MB-435. The assay is described as follows: Cytotoxicity against human MDA-MB-435 cells. Summed up:
as §1

The test system of assay [9] is MDA-MB-231. The assay can be described thus: Cytotoxicity against human MDA-MB-231 cells. Summed up:
as §1

In assay [10] the test system is K562. The assay can be described thus: Cell cycle arrest in human K562 cells assessed as accumulation at S phase at 50 uM after 24 hrs by flow cytometry. In outline:
as §2

In assay [11] the test system is SNB-75. The assay can be described thus: Cytotoxicity against human SNB75 cells. The following applies: read-out: pGI50 (converted). In outline:
as §1

In assay [12] the test system is MDA-MB-231. The assay is described as follows: Cell cycle arrest in human MDA-MB-231 cells assessed as accumulation of 2N cells at 2 uM after 24 hrs by flow cytometry.
In assay [13] the test system is MDA-MB-231. The assay can be described thus: Cell cycle arrest in human MDA-MB-231 cells assessed as accumulation of >4N cells at 2 uM after 24 hrs by flow cytometry.
In assay [14] the test system is MDA-MB-231. The assay is described as follows: Cell cycle arrest in human MDA-MB-231 cells assessed as accumulation of >4N cells at 2 uM after 72 hrs by flow cytometry.
In assay [15] the test system is MDA-MB-231. The assay can be described thus: Cell cycle arrest in human MDA-MB-231 cells assessed as accumulation of 4N cells at 2 uM after 24 hrs by flow cytometry.
The test system of assay [16] is MDA-MB-231. The assay can be described thus: Cell cycle arrest in human MDA-MB-231 cells assessed as accumulation of 2N cells at 2 uM after 72 hrs by flow cytometry.
Assay [17] has as its system MDA-MB-231. The assay is described as follows: Cell cycle arrest in human MDA-MB-231 cells assessed as accumulation at sub-G1 phase at 2 uM after 24 hrs by flow cytometry.
Assay [18] deals with MDA-MB-231. The assay can be described thus: Cell cycle arrest in human MDA-MB-231 cells assessed as accumulation at sub-G1 phase at 2 uM after 72 hrs by flow cytometry.
Assay [19] concerns MDA-MB-231. The assay is described as follows: Cell cycle arrest in human MDA-MB-231 cells assessed as accumulation of 4N cells at 2 uM after 72 hrs by flow cytometry.

As for `Nc1ccccc1C#C/C=C\C#Cc1c(F)c(F)c(F)c(F)c1F`, the GI50 is 15.8 µM in [1]; 12.6 µM in assay [3]; 15.8 µM in assay [4]; 15.8 µM in assay [6]; 15.8 µM in [8]; 2.51 µM in assay [9]. In [11], the GI50 was 39.8 µM. Moreover, the Activity in [2] is 43.6%; in assay [5] it was 17.9%; in [7], 27.34%; in [10], 38.5%.
For the compound `CCOC(=O)c1ccccc1C#C/C=C\C#Cc1ccccc1N`, the Activity in [2] turned out to be 5.9%; in assay [5], 81.4%; in assay [7], 28.68%; in [10], 12.7%.
With `Nc1ccccc1C#C/C=C\C#Cc1ccccc1F`, the GI50 in [1] was 3.16 µM; in assay [3] it was 7.94 µM; in assay [4], 5.01 µM; in assay [6], 3.16 µM; in assay [8], 2 µM; in [9], 10 µM. Besides, the Activity came out at 22.1% in [2], 37% in assay [5], 11.5% in [7] and 40.9% in assay [10].
With `Nc1ccccc1C#C/C=C\C#Cc1ccc(F)cc1F`, the GI50 was 6.31 µM in assay [1]; 15.8 µM in assay [3]; 12.6 µM in assay [4]; 5.01 µM in [6]; 2.51 µM in assay [8]; 15.8 µM in assay [9]. Further, the Activity in assay [2] was found to be 32.5%; in [5], 34.4%; in assay [7], 10.04%; in [10], 33.1%.
Consider `COc1ccc(/C=C\c2cc(OC)c(OC)c(OC)c2)cc1O` [COMBRETASTATIN A4], for which the GI50 in assay [1] is 0.0398 µM; in assay [3], 0.01 µM; in assay [4], 0.0316 µM; in assay [6], 0.0316 µM; in assay [8], 0.0316 µM; in assay [9], 0.01 µM. The GI50 in assay [11] was 0.794 µM.
`COc1cc2c(c(OC)c1OC)-c1ccc(OC)c(=O)cc1[C@@H](NC(C)=O)CC2` [COLCHICINE]: the GI50 is 0.0158 µM in assay [1]; 0.0251 µM in assay [3]; 0.126 µM in [4]; 0.0126 µM in [6]; 0.01 µM in [8]; 0.316 µM in assay [9]. In assay [11], the GI50 is 0.0251 µM. Besides, the Activity stood at 10.2% in assay [12]; 11.3% in [13]; 11.5% in assay [14]; 55.2% in assay [15]; 6.9% in assay [16]; 23.3% in assay [17]. Moreover, the Activity in [18] was 60%; in [19], 21.6%.
`Nc1ccccc1C#C/C=C\C#Cc1ccccc1OC(F)(F)F`: the GI50 in [1] is 3.98 µM; in assay [3], 6.31 µM; in assay [4] it was 3.98 µM; in [6], 2.51 µM; in assay [8], 1.26 µM; in [9], 5.01 µM. Also, the GI50 in assay [11] is 2.51 µM. The Activity in assay [2] is 4.5%; in assay [5], 71.4%; in assay [7], 30.55%; in [10] it was 24.1%.
Regarding `Nc1ccccc1C#C/C=C\C#Cc1ccccc1[N+](=O)[O-]`, the GI50 in assay [1] was 3.98 µM; in [3], 2 µM; in assay [4], 0.794 µM; in assay [6], 0.501 µM; in [8], 0.398 µM; in assay [9], 0.398 µM. The GI50 in [11] was 12.6 µM. The Activity came out at 42.7% in assay [2], 16.3% in [5], 11.13% in assay [7] and 41% in assay [10].
Regarding `Nc1ccccc1C#C/C=C\C#CC#C/C=C\C#Cc1ccccc1N`, the GI50 is 2.51 µM in assay [1]; 2 µM in assay [3]; 3.98 µM in assay [4]; 0.794 µM in [6]; 3.16 µM in assay [8]; 1.58 µM in assay [9]. Besides, the GI50 in [11] is 3.16 µM. Further, the Activity in assay [2] was 22.8%; in assay [5], 52.2%; in assay [7], 9.19%; in [10] it was 25%.
Consider `Nc1ccccc1C#C/C=C\C#Cc1ccc([N+](=O)[O-])cc1`, for which the Activity in assay [2] is listed as 35%; in [5], 18.8%; in [7] it was 15.78%; in assay [10] it was 46.2%.

Source of the values: ChEMBL document CHEMBL1149910, “2-(6-aryl-3(Z)-hexen-1,5-diynyl)anilines as a new class of potent antitubulin agents” (J Med Chem, 2008).
